Data set [1] concerns the target Protein farnesyltransferase (Bos taurus, UniProt P29702+P49355). Kind of data set: In vitro inhibitory activity against farnesyltransferase (FTase). It counts as protein-complex assay. The procedure, abridged:
(§1)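 FTase and GGTase1 enzymes purified from bovine brain; inhibition measured in vitro by scintillation proximity assay (SPA), IC50 determined.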

The subject of data set [2] is NIH3T3. Kind of data set: Effective concentration against Ha-RAS processing in NIH3T3 ras-transformed cells. The format is functional, cell-based. The conditions noted are these: Mus musculus.
In data set [3] the target is Geranylgeranyl transferase type I (Bos taurus, UniProt P29702+Q5EAD5). In words: In vitro inhibition of geranylgeranyltransferase. It counts as protein-complex assay. The procedure, abridged: as §1
In data set [4] the test system is NIH3T3. In words: Inhibitory activity against NIH3T3 ras-transformed cells at 1 uM. To be noted: Mus musculus. It counts as functional.
Data set [5] in a line: Half-life time in rat was determined. The format is ADME, organism-based. The conditions noted are these: in vivo.
Data set [6] is described as follows: Oral bioavailability in rat. It counts as ADME, organism-based. The conditions noted are these: in vivo.

This note sets out measurements from ChEMBL document CHEMBL1136695, “Novel and selective imidazole-containing biphenyl inhibitors of protein farnesyltransferase” (Bioorg Med Chem Lett, 2003).

“And” between values parts separate entries of the source, which are not always exact repeats. Identical values can stand only once. Some results are limits rather than exact numbers.

With `Cn1cncc1CN(Cc1ccccc1)c1ccc(C#N)c(-c2cccc3ccccc23)c1`, the half-inhibitory concentration (IC50) (in general, the concentration needed to halve the response being measured) in data set [1] is 1.5 nM and 11 nM.
With `Cc1ccccc1-c1cc(N(Cc2cccc(C#N)c2)Cc2cncn2C)ccc1C#N`, in the data set with NIH3T3 [2], the concentration for a half-maximal effect (EC50) (commonly the concentration needed to bring the measured effect to its halfway point) came to 70 nM. Besides, the half-maximal inhibitory concentration (IC50) in data set [3] was 1200 nM; in data set [1], 0.97 nM.
Regarding `Cn1cncc1CN(Cc1ccnc(C#N)c1)c1ccc(C#N)c(-c2cccc3ccccc23)c1`, in the data set with NIH3T3 [2], a half-maximal response (EC50) required 80 nM. Besides, the IC50 in data set [3] is 650 nM; in data set [1], 0.37 nM.
Regarding `Cn1cncc1CN(c1ccc(C#N)c(-c2cccc3ccccc23)c1)S(=O)(=O)c1ccccc1`, the half-inhibitory concentration (IC50) in data set [3] was 1900 nM; in data set [1], 18 nM.
For `NC(=O)N1CCC(CC(=O)N2CCC([C@H]3c4ncc(Br)cc4CCc4cc(Cl)cc(Br)c43)CC2)CC1` [LONAFARNIB], the EC50 in the data set on NIH3T3 [2] was found to be 160 nM. Further, in data set [1], 7.8 nM corresponded to half-maximal inhibition (IC50).
Take `Cn1cncc1CN(c1ccc(C#N)c(-c2cccc3ccccc23)c1)C1CCCCC1`: the IC50 in data set [3] stood at 180 nM; in data set [1] it was 1.9 nM.
As to `Cc1ccccc1-c1cc(N(Cc2ccc(C#N)cc2)Cc2cncn2C)ccc1C#N`, the results for the IC50 in data set [3] and in data set [1] were 1000 nM and 10 nM, respectively. The inhibition (in general, how much of the control response was suppressed) at 1 µM in the data set with NIH3T3 [4] worked out at 29%.
In the case of `Cn1cncc1CN(Cc1ccc(C#N)cc1)c1ccc(C#N)c(-c2cccc3ccccc23)c1`, the IC50 in data set [3] came out at 1000 nM; in data set [1], 1.5 nM. 1 µM produced 64% inhibition with NIH3T3 [4].
As to `Cn1cncc1[C@@](N)(c1ccc(Cl)cc1)c1ccc2c(c1)c(-c1cccc(Cl)c1)cc(=O)n2C` [TIPIFARNIB], the EC50 in the data set on NIH3T3 [2] is 2 nM. This compound also displayed an IC50 in data set [1] of 0.57 nM.
With `Cn1cncc1CN(Cc1cccc(C#N)c1)c1ccc(C#N)c(-c2cccc3ccccc23)c1`, the 50% effective concentration (EC50) in the data set with NIH3T3 [2] was found to be 50 nM. Further, the IC50 in data set [3] amounted to 150 nM. Moreover, in data set [5], the half-life (in general, the time in which the quantity being followed falls by half) is less than 1 h. Also, in data set [6], the bioavailability (usually dose-corrected exposure relative to a reference, in per cent) was 10%.
Compound `Cc1ccccc1-c1cc(N(Cc2ccccc2)Cc2cncn2C)ccc1C#N` had a half-maximal inhibitory concentration (IC50) in data set [1] of 11 nM. That is a double-digit nanomolar value.
Consider `Cn1cncc1CN(Cc1cccc(Cl)c1)c1ccc(C#N)c(-c2cccc3ccccc23)c1`, for which the figures for the IC50 in data set [3] and in data set [1] were 230 nM and 0.45 nM, respectively. Moreover, in the data set with NIH3T3 [4], the inhibition at 1 µM is 45%.
Take `CCCCN(CCC1CCCCC1)Cc1ccc(C(=O)N[C@@H](CCSC)C(=O)O)c(-c2ccccc2C)c1`: 1 nM corresponded to half-maximal inhibition in data set [1] (IC50).
In the case of `Cn1cncc1CN(C(=O)c1ccccc1)c1ccc(C#N)c(-c2cccc3ccccc23)c1`, the IC50 was 310 nM in data set [3] and 14 nM in data set [1].
Take `Cc1ccccc1-c1cc(C(OCc2ccccc2)c2cncn2C)ccc1C#N` (stereo not given): in data set [1], 65 nM corresponded to half-maximal inhibition (IC50). This lies in the double-digit nanomolar range.
Same read-out and setting: for `Cc1ccccc1-c1cc(N(Cc2ccccc2)Cc2cnc[nH]2)ccc1C#N` the value was 84 nM; for `Cc1ccccc1-c1cc(NCc2cncn2C)ccc1C#N`, 1000 nM.
